Tests used:
PpKAI2-like C [1] = biological target: T1, PpKAI2-like C (Physcomitrium patens, UniProt A9SKF7); experiment: Differential scanning fluorimetry; type: binding, Physcomitrella patens
PpKAI2-like D [2] = experiment: Differential scanning fluorimetry; type: binding, Physcomitrella patens
PpKAI2-like E [3] = experiment: Differential scanning fluorimetry; type: binding, Physcomitrella patens
PpKAI2-like H [4] = biological target: T2, PpKAI2-like H (Physcomitrium patens, UniProt A9SG07); experiment: Differential scanning fluorimetry; type: binding, Physcomitrella patens; details: PpKAI2-like H wild-type
PpKAI2-like E S166A = biological target: T3, PpKAI2-like E S166A (Physcomitrium patens, UniProt A9ST85, S166A); experiment: Isothermal titration calorimetry of; type: binding, Physcomitrella patens
T3 sequence (A9ST85 1-270 S166A): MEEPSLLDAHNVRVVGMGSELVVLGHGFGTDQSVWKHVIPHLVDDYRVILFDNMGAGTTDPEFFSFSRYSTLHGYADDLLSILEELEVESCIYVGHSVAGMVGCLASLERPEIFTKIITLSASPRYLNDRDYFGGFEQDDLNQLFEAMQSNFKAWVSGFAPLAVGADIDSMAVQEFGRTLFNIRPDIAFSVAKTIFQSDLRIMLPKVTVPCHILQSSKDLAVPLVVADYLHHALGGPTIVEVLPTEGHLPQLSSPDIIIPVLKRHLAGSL
Outline: (§1)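 GST-fused protein (wild-type or point mutant) was expressed in E. coli BL21-CodonPlus-RIL, HRV3-cleaved on glutathione resin, then size-excluded in 20 mM Tris-HCl, 30 mM NaCl, 1 mM TCEP, pH 7.7. Protein at 1800 μM was titrated into 40 μM racemic GR24 over 20 injections spaced 240 s apart. Data were fitted to a one-site binding model.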

[5] = biological target: PpKAI2-like E S166D S170D; experiment: Isothermal titration calorimetry of; type: binding, Physcomitrella patens; details: ITC
Outline: as §1

[6] = tested on: PpKAI2-like E SDIDSM166TDIHDE; experiment: Differential scanning fluorimetry; type: binding, Physcomitrella patens; details: loop-swap PpKAI2-like E SDIDSM166TDIHDE
[7] = tested on: PpKAI2-like H TDIHDE167SDIDSM; experiment: Differential scanning fluorimetry; type: binding, Physcomitrella patens; details: loop-swap PpKAI2-like H TDIHDE167SDIDSM
D14 = details: Arabidopsis D14; ref Zhao et al., 2013; cited from earlier work
DAD2 = details: Petunia paralog DAD2; ref Hamiaux et al., 2012; cited from earlier work
PpKAI2-like C [8] = biological target: T1, PpKAI2-like C; type: biochemical, Physcomitrella patens; details: 1 μM PpKAI2-like C, 1 mM substrate, 3 h, room temperature
PpKAI2-like D [9] = type: biochemical, Physcomitrella patens; details: 1 μM PpKAI2-like D, 1 mM substrate, 3 h, room temperature
PpKAI2-like E [10] = type: biochemical, Physcomitrella patens; details: 1 μM PpKAI2-like E, 1 mM substrate, 3 h, room temperature
PpKAI2-like C [11] = biological target: T1, PpKAI2-like C; experiment: Mass spectrometry of protein for D ring modification; type: biochemical, Physcomitrella patens; details: PpKAI2-like C incubated with ligand
PpKAI2-like D [12] = experiment: as above; type: biochemical, Physcomitrella patens; details: PpKAI2-like D incubated with ligand
PpKAI2-like E [13] = experiment: as above; type: biochemical, Physcomitrella patens; details: PpKAI2-like E incubated with ligand
PpKAI2-like H [14] = biological target: T2, PpKAI2-like H; experiment: Fluorescence-based equilibrium microdialysis, KAR1 binding; set-up: species or system Physcomitrella patens
PpKAI2-like K = experiment: as above; set-up: species or system Physcomitrella patens
PpKAI2-like L = experiment: as above; set-up: species or system Physcomitrella patens
PpKAI2-like C [15] = biological target: T1, PpKAI2-like C; experiment: as above; set-up: species or system Physcomitrella patens
PpKAI2-like D [16] = experiment: as above; set-up: species or system Physcomitrella patens
PpKAI2-like E [17] = experiment: as above; set-up: species or system Physcomitrella patens
PpKAI2-like B = experiment: as above; set-up: species or system Physcomitrella patens
[18] = tested on: PpKAI2-like E SDIDSM166TDIHDE; experiment: as above; set-up: species or system Physcomitrella patens; details: loop-swap PpKAI2-like E SDIDSM166TDIHDE
[19] = tested on: PpKAI2-like H TDIHDE167SDIDSM; experiment: as above; set-up: species or system Physcomitrella patens; details: loop-swap PpKAI2-like H TDIHDE167SDIDSM
AtKAI2 = details: read-out: published affinity, ref Guo et al., 2013; cited from earlier work
[20] = tested on: Physcomitrella caulonema growth; details: ref Hoffmann et al., 2014; cited from earlier work

With `CC1=CC(O/C=C(C)\C=C\C2=C(C)CCCC2(C)C)OC1=O` (racemic) [rac-carlactone] the “change of protein melting point (DSF)” value (PpKAI2-like C [1]) was “unable to detect any interaction”, the “change of protein melting point (DSF)” value (PpKAI2-like D [2]) was “unable to detect any interaction” and the “change of protein melting point (DSF)” value (PpKAI2-like E [3]) was “unable to detect any interaction”. The “binding / interaction (DSF)” value (PpKAI2-like H [4]) was “unable to detect any interaction”.
With `CC1=CC(O/C=C2/C(=O)OC3c4ccccc4CC23)OC1=O` (racemic) [(±)-GR24] the Kd (PpKAI2-like E S166A) was 81 µM, the “binding of (±)-GR24” value [5] was “unable to detect binding” and the “change of protein melting point (DSF)” value (PpKAI2-like C [1]) was “destabilization”. For the same compound, the “change of protein melting point (DSF)” value (PpKAI2-like D [2]) was “destabilization”, the “change of protein melting point (DSF)” value (PpKAI2-like E [3]) was “strongest shift of the protein melting point” and the “binding / interaction (DSF)” value (PpKAI2-like H [4]) was “no binding observed”. For the same compound, the “affinity (DSF)” value [6] was “reduced compared to wild-type”, the “affinity (DSF)” value [7] was “weak affinity” and the turnover rate (D14) was 1 (±)-GR24 molecule/3 min. The turnover rate (DAD2) was 3 (±)-GR24 molecules/hr.
With (+)-5-deoxystrigol the “change of protein melting point (DSF)” value (PpKAI2-like C [1]) was “unable to detect a change in melting points”, the “change of protein melting point (DSF)” value (PpKAI2-like D [2]) was “unable to detect a change in melting points” and the “change of protein melting point (DSF)” value (PpKAI2-like E [3]) was “unable to detect a change in melting points”. For the same compound, the “degradation of intact substrate mass” value (PpKAI2-like C [8]) was “did not observe any effect”, the “degradation of intact substrate mass” value (PpKAI2-like D [9]) was “did not observe any effect” and the “degradation of intact substrate mass” value (PpKAI2-like E [10]) was “did not observe any effect”. For the same compound, the “D ring modification of active site histidine” value (from here on “D ring modification”) (PpKAI2-like C [11]) was “unable to detect the modification”, the “D ring modification” value (PpKAI2-like D [12]) was “unable to detect the modification” and the “D ring modification” value (PpKAI2-like E [13]) was “unable to detect the modification”.
`Cc1c2ccocc-2oc1=O` [KAR1] showed a Kd (PpKAI2-like H [14]) of 6.7 µM, a Kd (PpKAI2-like K) of 7.7 µM and a Kd (PpKAI2-like L) of 5.2 µM. For the same compound, the KAR1 binding (PpKAI2-like C [15]) was “unable to detect KAR1 binding”, the KAR1 binding (PpKAI2-like D [16]) was “unable to detect KAR1 binding” and the KAR1 binding (PpKAI2-like E [17]) was “unable to detect KAR1 binding”. For the same compound, the KAR1 binding (PpKAI2-like B) was “do not bind”, the KAR1 binding [18] was “weak binding” and the KAR1 binding [19] was “lost KAR1 binding ability”. For the same compound, the Kd (AtKAI2) was 9 µM and the “effect on Physcomitrella caulonema growth” value [20] was “not found any effect”.
In the case of (−)-5-deoxystrigol, the “change of protein melting point (DSF)” value (PpKAI2-like C [1]) is reported as “absolute preference”, the “change of protein melting point (DSF)” value (PpKAI2-like D [2]) is reported as “absolute preference” and the “change of protein melting point (DSF)” value (PpKAI2-like E [3]) is reported as “absolute preference”. The “binding / interaction (DSF)” value (PpKAI2-like H [4]) was “no binding observed”, the “affinity (DSF)” value [6] was “reduced compared to wild-type” and the “affinity (DSF)” value [7] was “weak affinity”. The “degradation of intact substrate mass” value (PpKAI2-like C [8]) was “loss of intact (−)-5-deoxystrigol mass”, the “degradation of intact substrate mass” value (PpKAI2-like D [9]) was “loss of intact (−)-5-deoxystrigol mass” and the “degradation of intact substrate mass” value (PpKAI2-like E [10]) was “loss of intact (−)-5-deoxystrigol mass”. The “D ring modification” value (PpKAI2-like C [11]) was 96 Da mass of the D ring to be attached to the active site histidines, the “D ring modification” value (PpKAI2-like D [12]) was 96 Da mass of the D ring to be attached to the active site histidines and the “D ring modification” value (PpKAI2-like E [13]) was 96 Da mass of the D ring to be attached to the active site histidines.
With (+)-4-deoxyorobanchol the “change of protein melting point (DSF)” value (PpKAI2-like C [1]) was “unable to detect a change in melting points”, the “change of protein melting point (DSF)” value (PpKAI2-like D [2]) was “unable to detect a change in melting points” and the “change of protein melting point (DSF)” value (PpKAI2-like E [3]) was “unable to detect a change in melting points”.
For (−)-4-deoxyorobanchol, the “change of protein melting point (DSF)” value (PpKAI2-like C [1]) was “unable to detect a change in melting points”, the “change of protein melting point (DSF)” value (PpKAI2-like D [2]) was “unable to detect a change in melting points” and the “change of protein melting point (DSF)” value (PpKAI2-like E [3]) was “unable to detect a change in melting points”.
